Laboratory results reported in ChEMBL document CHEMBL4368872, “Synthesis and anticonvulsant activity of phenoxyacetyl derivatives of amines, including aminoalkanols and amino acids” (Medchemcomm, 2018).
Calls of active or inactive are those of the source. No cut-off for these calls is given here.

Tests used:
[1] = system: Mus musculus; assay: Anticonvulsant activity in CF-1 mouse model of subcutaneous pentylenetetrazole-induced seizure assessed as reduction in convulsions at 100 mg/kg, ip measured at 4 hrs post dose; type: functional, organism-based
Procedure, shortened: (§1)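 Mice dosed i.p., then given pentylenetetrazole 85 mg/kg in 0.9% NaCl s.c. into the posterior midline of the neck. Seizures watched for at least 30 min. Scored as protected / tested at 0.5 and 4 h.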

[2] = system: Mus musculus; assay: Anticonvulsant activity in CF-1 mouse model of maximal electroshock-induced seizure assessed as suppression of tonic hind limb extension at 300 mg/kg, ip measured at 4 hrs post dose; type: functional, organism-based
Procedure, shortened: (§2)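 Mice dosed i.p. and given maximal electroshock at 50 mA. Read-out is protection, reported as number protected / number tested at 0.25, 0.5, 1 and 4 h after dosing.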

[3] = system: Mus musculus; assay: Anticonvulsant activity in CF-1 mouse model of maximal electroshock-induced seizure assessed as suppression of tonic hind limb extension at 30 mg/kg, ip measured at 0.5 hrs post dose; type: functional, organism-based; procedure, shortened: as §2
[4] = system: Mus musculus; assay: Anticonvulsant activity in CF-1 mouse model of subcutaneous pentylenetetrazole-induced seizure assessed as reduction in convulsions at 30 mg/kg, ip measured at 4 hrs post dose; type: functional, organism-based; procedure, shortened: as §1
[5] = system: Mus musculus; assay: Anticonvulsant activity in CF-1 mouse model of maximal electroshock-induced seizure assessed as suppression of tonic hind limb extension at 300 mg/kg, ip measured at 0.5 hrs post dose; type: functional, organism-based; procedure, shortened: as §2
[6] = system: Mus musculus; assay: Anticonvulsant activity in CF-1 mouse model of subcutaneous pentylenetetrazole-induced seizure assessed as reduction in convulsions at 100 mg/kg, ip measured at 0.5 hrs post dose; type: functional, organism-based; procedure, shortened: as §1
[7] = Neurotoxicity in CF-1 mouse at 30 mg/kg, ip measured after 4 hrs by rotarod test; type: toxicity, organism-based; conditions: in vivo
Procedure, shortened: (§3)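 Mice dosed i.p. were placed on a 1 in. knurled rod turning at 6 rpm. Toxicity was scored as failure to keep balance for at least 1 min, i.e. falling off three or more times. Results are reported as animals showing toxicity / animals tested at each time point.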

[8] = Neurotoxicity in CF-1 mouse at 100 mg/kg, ip measured after 0.25 hrs by rotarod test; type: toxicity, organism-based; conditions: in vivo; procedure, shortened: as §3
[9] = Neurotoxicity in CF-1 mouse at 100 mg/kg, ip measured after 4 hrs by rotarod test; type: toxicity, organism-based; conditions: in vivo; procedure, shortened: as §3
[10] = system: Mus musculus; assay: Anticonvulsant activity in CF-1 mouse model of subcutaneous pentylenetetrazole-induced seizure assessed as reduction in convulsions at 30 mg/kg, ip measured at 0.5 hrs post dose; type: functional, organism-based; procedure, shortened: as §1
[11] = system: Mus musculus; assay: Anticonvulsant activity in CF-1 mouse model of subcutaneous pentylenetetrazole-induced seizure assessed as reduction in convulsions at 300 mg/kg, ip measured at 4 hrs post dose; type: functional, organism-based; procedure, shortened: as §1
[12] = system: Mus musculus; assay: Anticonvulsant activity in CF-1 mouse model of maximal electroshock-induced seizure assessed as suppression of tonic hind limb extension at 30 mg/kg, ip measured at 4 hrs post dose; type: functional, organism-based; procedure, shortened: as §2
[13] = system: Mus musculus; assay: Anticonvulsant activity in CF-1 mouse model of maximal electroshock-induced seizure assessed as suppression of tonic hind limb extension at 100 mg/kg, ip measured at 0.25 hrs post dose; type: functional, organism-based; procedure, shortened: as §2
[14] = system: Mus musculus; assay: Anticonvulsant activity in CF-1 mouse model of maximal electroshock-induced seizure assessed as suppression of tonic hind limb extension at 100 mg/kg, ip measured at 4 hrs post dose; type: functional, organism-based; procedure, shortened: as §2
[15] = Neurotoxicity in CF-1 mouse at 100 mg/kg, ip measured after 1 hr by rotarod test; type: toxicity, organism-based; conditions: in vivo; procedure, shortened: as §3
[16] = Neurotoxicity in CF-1 mouse at 30 mg/kg, ip measured after 0.5 hrs by rotarod test; type: toxicity, organism-based; conditions: in vivo; procedure, shortened: as §3
[17] = system: Mus musculus; assay: Anticonvulsant activity in CF-1 mouse model of subcutaneous pentylenetetrazole-induced seizure assessed as reduction in convulsions at 300 mg/kg, ip measured at 0.5 hrs post dose; type: functional, organism-based; procedure, shortened: as §1
[18] = Neurotoxicity in CF-1 mouse at 100 mg/kg, ip measured after 0.5 hrs by rotarod test; type: toxicity, organism-based; conditions: in vivo; procedure, shortened: as §3
[19] = Neurotoxicity in CF-1 mouse at 300 mg/kg, ip measured after 4 hrs by rotarod test; type: toxicity, organism-based; conditions: in vivo; procedure, shortened: as §3
[20] = system: Mus musculus; assay: Anticonvulsant activity in CF-1 mouse model of maximal electroshock-induced seizure assessed as suppression of tonic hind limb extension at 100 mg/kg, ip measured at 1 hr post dose; type: functional, organism-based; procedure, shortened: as §2
[21] = system: Mus musculus; assay: Anticonvulsant activity in CF-1 mouse model of maximal electroshock-induced seizure assessed as suppression of tonic hind limb extension at 100 mg/kg, ip measured at 0.5 hrs post dose; type: functional, organism-based; procedure, shortened: as §2
[22] = Neurotoxicity in CF-1 mouse at 300 mg/kg, ip measured after 0.5 hrs by rotarod test; type: toxicity, organism-based; conditions: in vivo; procedure, shortened: as §3

Row | Structure (SMILES) | Activity [1] | Activity [2] | Activity [3] | Activity [4] | Activity [5] | Activity [6] | Activity [7] | Activity [8] | Activity [9] | Activity [10] | Activity [11] | Activity [12] | Activity [13] | Activity [14] | Activity [16] | Activity [17] | Activity [18] | Activity [19] | Activity [20] | Activity [21] | also measured
1 | CCC(NC(=O)COc1c(C)cc(C)cc1C)C(N)=O (stereo not drawn) | inactive | inactive | inactive | inactive | Active | inactive | Non-Toxic | Non-Toxic | Non-Toxic | inactive | inactive | inactive | inactive | inactive | Non-Toxic | inactive | Non-Toxic | Non-Toxic | inactive | inactive | Activity [15]: Non-Toxic
2 | CCC(CO)NC(=O)COc1c(C)cc(C)cc1C (stereo not drawn) | inactive | inactive | inactive | inactive | Active | inactive | Non-Toxic | Non-Toxic | Non-Toxic | inactive | inactive | inactive | inactive | inactive | Non-Toxic | inactive | – | Non-Toxic | inactive | inactive | Activity [15]: Non-Toxic
3 | Cc1cccc(C)c1OCC(=O)N[C@H](C)C(N)=O | inactive | inactive | inactive | – | Active | inactive | Non-Toxic | Non-Toxic | Non-Toxic | inactive | inactive | inactive | inactive | inactive | Non-Toxic | inactive | – | Non-Toxic | inactive | inactive | –
4 | Cc1cccc(C)c1OCC(=O)N[C@@H](C)C(=O)O | inactive | inactive | inactive | inactive | inactive | inactive | Non-Toxic | – | Non-Toxic | inactive | inactive | inactive | – | inactive | Non-Toxic | inactive | Non-Toxic | Non-Toxic | – | inactive | Activity [22]: Non-Toxic
5 | Cc1cccc(C)c1OCC(=O)NC(C)C(=O)O (stereo not drawn) | inactive | inactive | inactive | inactive | inactive | inactive | Non-Toxic | – | Non-Toxic | inactive | inactive | inactive | – | inactive | Non-Toxic | inactive | Non-Toxic | Non-Toxic | – | inactive | Activity [22]: Non-Toxic
6 | Cc1cc(C)c(OCC(=O)NCC(O)c2ccccc2)c(C)c1 (stereo not drawn) | inactive | inactive | inactive | inactive | inactive | inactive | Non-Toxic | – | Non-Toxic | inactive | inactive | inactive | – | inactive | Non-Toxic | inactive | Non-Toxic | Non-Toxic | – | inactive | Activity [22]: Toxic
7 | Cc1cccc(C)c1OCC(=O)N[C@@H](C)CO | inactive | Active | inactive | inactive | Active | inactive | Non-Toxic | – | – | inactive | inactive | inactive | – | inactive | – | inactive | – | – | – | inactive | –
8 | Cc1cccc(C)c1OCC(=O)NCCc1ccccc1 | inactive | inactive | inactive | inactive | inactive | inactive | Non-Toxic | – | Non-Toxic | inactive | inactive | inactive | – | inactive | Non-Toxic | inactive | Non-Toxic | Non-Toxic | – | inactive | –
